{"source": "ChEMBL document CHEMBL3352723", "about": "“6-(Hetero)Arylpurine nucleotides as inhibitors of the oncogenic target DNPH1: synthesis, structural studies and cytotoxic activities” (Eur J Med Chem, 2014)", "key": {"[1]": {"experiment": "Cytotoxicity against human HCT15 cells after 72 hrs by MTT assay", "details": "HCT-15, 72 h"}, "[2]": {"experiment": "Cytotoxicity against human HCT116 cells after 72 hrs by MTT assay", "format": "functional, cell-based", "details": "HCT-116, 72 h", "summary_of_the_method": "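Cells grown in RPMI 1640 with L-glutamine, 10% FCS, penicillin/streptomycin and fungizone at 37 °C under 5% CO2. Seeding was 2000 cells/well for HCT116 and HL60 and 600 for HCT15; compounds added after 24 h in DMSO (1% final). Viable cells read at 490 nm with MTS reagent.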"}, "[3]": {"experiment": "Cytotoxicity against human HL60 cells after 72 hrs by MTT assay", "details": "HL-60, 72 h"}, "[4]": {"tested_on": "MCF7", "experiment": "Cytotoxicity against human MCF7 cells at 10 uM after 72 hrs by MTT assay", "details": "MCF7, 72 h, read-out: INH"}, "[5]": {"tested_on": "HCT-15", "details": "Homo sapiens, 10 uM"}, "[6]": {"tested_on": "HCT-116", "details": "Homo sapiens, 10 uM"}, "[7]": {"tested_on": "HL-60", "details": "Homo sapiens, 10 uM"}, "[8]": {"tested_on": "PC-3", "details": "Homo sapiens, 10 uM"}, "[9]": {"experiment": "Cytotoxicity against human HCT15 cells at 10 uM after 72 hrs by MTT assay", "details": "HCT-15, 72 h, read-out: INH"}, "[10]": {"experiment": "Cytotoxicity against human HCT116 cells at 10 uM after 72 hrs by MTT assay", "details": "HCT-116, 72 h, read-out: INH"}, "[11]": {"experiment": "Cytotoxicity against human HL60 cells at 10 uM after 72 hrs by MTT assay", "details": "HL-60, 72 h, read-out: INH"}, "[12]": {"experiment": "Cytotoxicity against human PC3 cells at 10 uM after 72 hrs by MTT assay", "details": "PC-3, 72 h, read-out: INH"}}, "note": "Activity calls are given as the source filed them. No cut-off for these calls is given here.", "data": [{"smiles": "O=P(O)(O)OC[C@H]1O[C@@H](n2cnc3c(NCc4ccccc4)ncnc32)[C@H](O)[C@@H]1O", "values": [{"measurement": "IC50", "setting": "[1]", "result": 800, "unit": "nM"}, {"measurement": "IC50", "setting": "[2]", "result": 7700, "unit": "nM"}, {"measurement": "IC50", "setting": "[3]", "result": 5000, "unit": "nM"}]}, {"smiles": "O=P(O)(O)OC[C@H]1O[C@@H](n2cnc3c(-c4cccc(-c5cccc6c5sc5ccccc56)c4)ncnc32)[C@H](O)[C@@H]1O", "values": [{"measurement": "inhibition at 10 µM", "setting": "[4]", "result": "> 90", "unit": "%"}, {"measurement": "inhibition", "setting": "[5]", "result": "inactive"}, {"measurement": "inhibition", "setting": "[6]", "result": "inactive"}, {"measurement": "inhibition", "setting": "[7]", "result": "inactive"}, {"measurement": "inhibition", "setting": "[8]", "result": "inactive"}]}, {"smiles": "O=P(O)(O)OC[C@H]1O[C@@H](n2cnc3c(-c4ccc5cc[nH]c5c4)ncnc32)[C@H](O)[C@@H]1O", "values": [{"measurement": "IC50", "setting": "[1]", "result": 1400, "unit": "nM"}, {"measurement": "IC50", "setting": "[2]", "result": "> 80000", "unit": "nM"}, {"measurement": "IC50", "setting": "[3]", "result": 500, "unit": "nM"}, {"measurement": "inhibition at 10 µM", "setting": "[9]", "result": "> 90", "unit": "%"}, {"measurement": "inhibition at 10 µM", "setting": "[10]", "result": "> 90", "unit": "%"}, {"measurement": "inhibition at 10 µM", "setting": "[11]", "result": "> 90", "unit": "%"}, {"measurement": "inhibition at 10 µM", "setting": "[12]", "result": "> 90", "unit": "%"}, {"measurement": "inhibition at 10 µM", "setting": "[4]", "result": "> 90", "unit": "%"}]}, {"smiles": "O=P(O)(O)OC[C@H]1O[C@@H](n2cnc3c(-c4ccccc4)ncnc32)[C@H](O)[C@@H]1O", "values": [{"measurement": "IC50", "setting": "[1]", "result": 700, "unit": "nM"}, {"measurement": "IC50", "setting": "[2]", "result": 3200, "unit": "nM"}, {"measurement": "IC50", "setting": "[3]", "result": 1700, "unit": "nM"}, {"measurement": "inhibition at 10 µM", "setting": "[9]", "result": "> 90", "unit": "%"}, {"measurement": "inhibition at 10 µM", "setting": "[10]", "result": "> 90", "unit": "%"}, {"measurement": "inhibition at 10 µM", "setting": "[11]", "result": "> 90", "unit": "%"}, {"measurement": "inhibition at 10 µM", "setting": "[12]", "result": "> 90", "unit": "%"}, {"measurement": "inhibition at 10 µM", "setting": "[4]", "result": "> 90", "unit": "%"}]}, {"smiles": "O=P(O)(O)OC[C@H]1O[C@@H](n2cnc3c(-c4ccoc4)ncnc32)[C@H](O)[C@@H]1O", "values": [{"measurement": "IC50", "setting": "[1]", "result": 1300, "unit": "nM"}, {"measurement": "IC50", "setting": "[2]", "result": 5500, "unit": "nM"}, {"measurement": "IC50", "setting": "[3]", "result": 15400, "unit": "nM"}, {"measurement": "inhibition at 10 µM", "setting": "[9]", "result": "> 90", "unit": "%"}, {"measurement": "inhibition at 10 µM", "setting": "[10]", "result": "> 90", "unit": "%"}, {"measurement": "inhibition at 10 µM", "setting": "[11]", "result": "> 90", "unit": "%"}, {"measurement": "inhibition at 10 µM", "setting": "[12]", "result": "> 90", "unit": "%"}, {"measurement": "inhibition at 10 µM", "setting": "[4]", "result": "> 90", "unit": "%"}]}, {"smiles": "O=P(O)(O)OC[C@H]1O[C@@H](n2cnc3c(-c4ccc(O)cc4)ncnc32)[C@H](O)[C@@H]1O", "values": [{"measurement": "IC50", "setting": "[1]", "result": 300, "unit": "nM"}, {"measurement": "IC50", "setting": "[2]", "result": 4100, "unit": "nM"}, {"measurement": "IC50", "setting": "[3]", "result": 500, "unit": "nM"}, {"measurement": "inhibition at 10 µM", "setting": "[9]", "result": "> 90", "unit": "%"}, {"measurement": "inhibition at 10 µM", "setting": "[10]", "result": "> 90", "unit": "%"}, {"measurement": "inhibition at 10 µM", "setting": "[11]", "result": "> 90", "unit": "%"}, {"measurement": "inhibition at 10 µM", "setting": "[12]", "result": "> 90", "unit": "%"}, {"measurement": "inhibition at 10 µM", "setting": "[4]", "result": "> 90", "unit": "%"}]}, {"smiles": "O=P(O)(O)OC[C@H]1O[C@@H](n2cnc3c(-c4ccc(Cl)s4)ncnc32)[C@H](O)[C@@H]1O", "values": [{"measurement": "IC50", "setting": "[1]", "result": 1000, "unit": "nM"}, {"measurement": "IC50", "setting": "[3]", "result": 6500, "unit": "nM"}, {"measurement": "inhibition at 10 µM", "setting": "[9]", "result": "> 90", "unit": "%"}, {"measurement": "inhibition at 10 µM", "setting": "[10]", "result": "> 90", "unit": "%"}, {"measurement": "inhibition at 10 µM", "setting": "[11]", "result": "> 90", "unit": "%"}, {"measurement": "inhibition at 10 µM", "setting": "[12]", "result": "> 90", "unit": "%"}, {"measurement": "inhibition at 10 µM", "setting": "[4]", "result": "> 90", "unit": "%"}]}, {"smiles": "O=C(O)c1ccc(-c2cccc(-c3ncnc4c3ncn4[C@@H]3O[C@H](COP(=O)(O)O)[C@@H](O)[C@H]3O)c2)cc1", "values": [{"measurement": "inhibition at 10 µM", "setting": "[4]", "result": "> 90", "unit": "%"}, {"measurement": "inhibition", "setting": "[5]", "result": "inactive"}, {"measurement": "inhibition", "setting": "[6]", "result": "inactive"}, {"measurement": "inhibition", "setting": "[7]", "result": "inactive"}, {"measurement": "inhibition", "setting": "[8]", "result": "inactive"}]}, {"smiles": "O=P(O)(O)OC[C@H]1O[C@@H](n2cnc3c(-c4cccc(Br)c4)ncnc32)[C@H](O)[C@@H]1O", "values": [{"measurement": "IC50", "setting": "[1]", "result": 600, "unit": "nM"}, {"measurement": "IC50", "setting": "[3]", "result": 3900, "unit": "nM"}, {"measurement": "inhibition at 10 µM", "setting": "[9]", "result": "> 90", "unit": "%"}, {"measurement": "inhibition at 10 µM", "setting": "[10]", "result": "> 90", "unit": "%"}, {"measurement": "inhibition at 10 µM", "setting": "[11]", "result": "> 90", "unit": "%"}, {"measurement": "inhibition at 10 µM", "setting": "[12]", "result": "> 90", "unit": "%"}, {"measurement": "inhibition at 10 µM", "setting": "[4]", "result": "> 90", "unit": "%"}]}]}
